In the library only some 1.9% were active in any assay of this set; here they are far more common.
GRK2 inh: human GRK2 inhibition via aptamer displacement; P25098; bead flow cytometry, FAM-aptamer displacement from GRK2; inhibition of aptamer binding, % at 10 µM; actives 0.59% (n = 330,000); AID 488847;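 active = inhibition of aptamer binding above 40%, roughly 3 SD of noise, on plates passing a quality check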;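 also: median bead fluorescence of bound FAM aptamer so fluorescent compounds give negative values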
Target sequence (P25098 whole entry, looked up): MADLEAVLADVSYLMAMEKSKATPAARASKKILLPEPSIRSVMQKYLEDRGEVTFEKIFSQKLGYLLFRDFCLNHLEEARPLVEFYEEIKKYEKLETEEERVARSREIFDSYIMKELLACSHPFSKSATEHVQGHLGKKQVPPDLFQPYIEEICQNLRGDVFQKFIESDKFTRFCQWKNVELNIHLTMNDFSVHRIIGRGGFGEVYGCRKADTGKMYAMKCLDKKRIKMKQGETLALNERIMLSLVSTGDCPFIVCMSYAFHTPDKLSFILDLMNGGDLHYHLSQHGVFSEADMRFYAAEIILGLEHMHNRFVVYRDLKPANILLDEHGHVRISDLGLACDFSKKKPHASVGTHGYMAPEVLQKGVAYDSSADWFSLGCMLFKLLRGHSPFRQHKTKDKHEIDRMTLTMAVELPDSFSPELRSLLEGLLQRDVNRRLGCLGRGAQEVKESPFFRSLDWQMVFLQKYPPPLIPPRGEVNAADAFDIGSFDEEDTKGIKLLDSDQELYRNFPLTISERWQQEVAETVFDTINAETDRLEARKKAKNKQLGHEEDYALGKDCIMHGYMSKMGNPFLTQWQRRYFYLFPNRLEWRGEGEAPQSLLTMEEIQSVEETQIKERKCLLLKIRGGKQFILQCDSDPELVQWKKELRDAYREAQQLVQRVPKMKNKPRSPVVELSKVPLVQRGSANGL
Rin1-Abl PPI inh: blocks binding of human Rin1 to Abl; actives 0.4% (n = 360,000); P00519+Q13671; TR-FRET Rin1/Abl binding, biochemical; inhibition, % at 7.35 µM; in the data active = inhibition above about 5%, passing the limit was not always enough
SR-BI DiI-HDL act: SR-BI HDL lipid transfer activation. CHO ldlA[mSR-BI] cells, DiI-HDL uptake fluorescence, 3 h; 100 = double the neutral-control signal. activation, % at 12.5 µM. actives 0.096% (n = 320,000);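 active = mean replicate activation of at least 60% and every replicate at or above 60%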;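 also: 0% = median plate neutral-control signal and 100% = twice that signal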
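Test system: SR-BI-overexpressing, LDLR-lacking CHO cells; Also added: labelled HDL, 10 µg/mL; Measured by: bottom-read cell fluorescence after medium removal, ex 550/em 595 nm; Timing: 3 h uptake period with compound, 37 °C; Buffer or medium: F12, 0.5% BSA, 25 mM HEPES; Doses: single compound concentration, delivered by pin transfer.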
SR-BI DiI inh: inhibitors of mouse SR-BI mediated HDL lipid uptake. AID 488896. Q61009. inhibition, % at 12.5 µM. ldlA[mSR-BI] CHO cells, DiI-HDL uptake fluorescence, 3 h. actives 0.96% (n = 320,000);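 active = mean replicate inhibition of at least 70% and a set share of replicates each scoring 70 or more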;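 also: 0% = median of neutral control wells and 100% = median of positive control wells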
* marks the source's active call; other numbers are inactive results; i = inactive; nt = not tested or not shown.

SMILES	GRK2 inh	Rin1-Abl PPI inh	SR-BI DiI-HDL act	SR-BI DiI inh
CC1(C)CC(NC(=O)c2ccc(Cl)c(S(=O)(=O)N(Cc3ccccc3)c3ccccc3)c2)CC(C)(C)N1	0	nt	97*	-97
Cc1cccc(N2CCc3c2nc2ccc(Br)cc2c3N)c1	0	-1	-91	91*
Cc1cc(=O)n2nc(N3CCCC(C(=O)Nc4cccc(C)c4C)C3)sc2n1 (centres undefined)	nt	-1	nt	nt
COc1ccc(NC(=O)c2cc(-c3ccccc3)nc3c2c(C)nn3-c2ccccc2)c(OC)c1	1	2	-88	88*
CC(C)[C@H](N)c1cn([C@@H](CO)C(=O)N2CCNCC2)nn1	4	2	12	-12
COCCCNC(=O)c1c(NC(=O)C2COc3ccccc3O2)sc2c1CCCC2 (centres undefined)	9	-3	-76	76*
O=S(=O)(O)c1cccc2c(N=Nc3ccc(O)c4ncccc34)cccc12	5	15*	-26	26
CCOc1ccc(C(C)=O)cc1CSc1nnc(-c2ccoc2C)n1N	2	1	nt	71*
O=[N+]([O-])c1ccccc1CN1CCN(S(=O)(=O)Cc2ccccc2)CC1	1	2	6	-6
Nc1ccc(Oc2ccc3nc(-c4ccccc4)c(-c4ccc([N+](=O)[O-])cc4)nc3c2)cc1	4	0	-76	76*
O=C(N/N=C/c1cc(Br)ccc1OC(=O)c1ccc(Br)cc1)c1ccncc1	0	1	-96	96*
CC1=CC(=C(C#N)c2nc3ccccc3s2)C=C(C)N1Cc1ccco1	0	0	-109	109*
COc1ccccc1C(=O)COC(=O)c1cccc(-n2cnnn2)c1	0	3	-16	16
O=C(Nc1c(-c2ccc(Cl)cc2)[nH][nH]c1=O)c1ccc(Br)cc1	nt	3	nt	nt
COc1cccc(-c2cc(CNC(=O)[C@H]3O[C@@H](n4ccc(N)nc4=O)[C@H](O)[C@@H]3O)no2)c1	nt	2	nt	nt
C=C(C)C(=O)Nc1cccc(C2=NOC3(C2)C[C@@H](C(N)=O)N(C(=O)c2ccc(OC)cc2)C3)c1 (some centres undefined)	95*	2	0	0
CCOc1ccc(-c2c(C(=O)N/N=C/c3ccccc3)nnn2-c2nonc2N)cc1	2	-3	-74	74*
COc1ccc(CNC(=O)Nc2nc(C(N)Cc3ccc(C(F)(F)F)cc3)cs2)cc1 (centres undefined)	nt	-6	nt	nt
C/C(=N\NC(=O)c1nn(C)c(C)c1Br)c1ccc(NC(=O)C2CCCC2)cc1	0	1	-80	80*
O=C(CN(c1cccc(Br)c1)S(=O)(=O)c1ccccc1)N/N=C/c1cc([N+](=O)[O-])ccc1O	0	-4	-124	124*
COCCN(C(=O)c1ccc2c(c1)C(=O)N(c1ccccc1Cl)C2=O)c1c(N)n(CC(C)C)c(=O)[nH]c1=O	nt	2	20	-20
Cc1cc(Br)cn2c(Cc3ccsc3)c(C(C)(C)C)nc12	nt	0	nt	nt
O=C(COC(=O)COc1ccccc1)Nc1ccc(Br)cc1Br	1	3	28	-28
Cc1ccc(C(=O)NNC(=O)c2ccccc2O)cc1S(=O)(=O)N1CCCCC1	0	0	-78	78*
CCCCC[C@@H](/C=C/C1C(=O)C=C[C@H]1C/C=C\CCCC(=O)OC)OC(C)=O (some centres undefined)	nt	1	7	-7
SMILES	GRK2 inh	Rin1-Abl PPI inh	SR-BI DiI-HDL act	SR-BI DiI inh
CCN1C(=O)/C(=C2\C=Cc3ccccc3N2CC)SC1=S	0	0	-74	74*
CCOC(=O)c1ccc(N=C2C(=S)N(c3ccc(C(=O)OCC)cc3)C(=N)N2/N=C/c2ccccc2)cc1	1	4	-76	76*
CCC(CC)NC(=O)CON=C1c2ccccc2-c2ccccc21	1	-1	-72	72*
Cc1ccc(C)c(OCC(=O)NNC(=O)c2ccc(NC(=O)C3CC3)cc2)c1	1	-1	-74	74*
Cc1ccc(OCc2cc(C(=O)N3CCCC3)no2)cn1	0	0	11	-11
CCOc1ccc(NC(=O)CN(C)C(=O)c2ccccc2OCc2cccc(C)c2)cc1OCC	0	-1	-86	86*
CC(Sc1nc(-c2ccccc2)cc(C(F)(F)F)n1)C(=O)NCCN1CCOCC1 (centres undefined)	0	-7	-73	73*
O=C(CN1C(=O)c2cccc3cccc1c23)N1CCN(Cc2ccc3c(c2)OCO3)CC1	2	-4	-16	16
CCOC(=O)C1(C)CCCN(C(=O)Cc2ccc3ccccc3c2)C1 (centres undefined)	nt	-2	nt	nt
CC[C@]12c3[nH]c4ccccc4c3CCN1C(=O)C(CC(=O)NCc1ccc(OC)c(OC)c1)C[C@@H]2C(=O)N1CCN(C(=O)C2CC2)CC1 (some centres undefined)	4	0	-46	46
Cn1c(/C=C(\C#N)C(N)=S)ccc1-c1ccc(Br)cc1	nt	-3	-74	74*
O=C(OCc1ccccc1)N1CCc2ccccc21	2	-1	-9	9
COc1ccc(-c2nn(-c3ccccc3)cc2/C=C/C(=O)OCC(=O)Nc2ccc(C#N)cc2)cc1	0	3	-87	87*
CC(=O)c1c(C)[nH]c(C(=O)Nc2cccc(S(=O)(=O)N(C)c3ccccc3)c2)c1C	0	4	-80	80*
CCCCCCCC(=O)O	4	-3	11	-11
Cc1ccc(C(=O)N2CCCC(C(=O)c3ccc(Oc4ccccc4)cc3)C2)cn1 (centres undefined)	2	2	0	0
N#CC1=C(N)Oc2c(ccc3cccnc23)C1c1ccccc1 (centres undefined)	3	1	-5	5
COc1cc(/C=C2\NC(=S)N(C)C2=O)ccc1OCc1ccccc1F	8	4	-77	77*
Cn1c(SCC(=O)N2CCCc3ccccc32)nnc1-c1cccs1	0	-8	6	-6
COc1ccc(Nc2nc(-c3cccs3)nc3ccccc23)c(OC)c1	0	2	-77	77*
CCOC(=O)c1ccc(-c2c(C)cc3oc(=O)cc(-c4ccccc4)c3c2C)cc1	0	-2	-73	73*
Brc1cc(-c2ccccc2)nc(-c2ccccc2)n1	0	2	nt	nt
COc1ccc2[nH]c(C(=O)N/N=C/c3ccccc3OC)cc2c1	0	-1	nt	nt
O=C(NNC(=O)c1ccccc1O)c1ccc(Cl)c(S(=O)(=O)N2CCc3ccccc32)c1	0	-1	-117	117*
CO/N=C/C(=N\Nc1ccccc1)C(=O)c1ccccc1	2	2	-67	67
SMILES	GRK2 inh	Rin1-Abl PPI inh	SR-BI DiI-HDL act	SR-BI DiI inh
CC(C)C(=O)N1CCC1(C)C(=O)NCc1ccc(F)cc1Cl (centres undefined)	nt	-2	nt	nt
O=C(CSC1=NNC(c2ccccn2)S1)Nc1ccc(C(F)(F)F)cc1 (centres undefined)	2	1	-95	95*
S=C(NCCN1CCCCC1)Nc1ccc(Br)cc1	0	-1	-6	6
C/C(=N\NC(N)=S)C1C2C3CC4C5CC(C42)C1C53 (centres undefined)	2	1	-83	83*
NC(=O)c1cc([N+](=O)[O-])ccc1NCc1ccc(N)cc1	5	-6	4	-4
CC(C(=O)c1ccccc1)n1c(N2CCOCC2)nc2c1c(=O)n(C)c(=O)n2C (centres undefined)	0	4	63*	-63
COc1ccccc1CNC(=O)COC(=O)c1cc(C)nc2ccccc12	0	-3	1	-1
COc1ccc(CN(CCCn2cnc3c(OC)ncnc32)CCCn2cnc3c(OC)ncnc32)cc1	nt	-3	nt	nt

Screens deposited in PubChem by several laboratories.
